Data reported in ChEMBL document CHEMBL3632581, “Dimers of Melampomagnolide B Exhibit Potent Anticancer Activity against Hematological and Solid Tumor Cells” (J Med Chem, 2015).

What was measured:
K562 = test: Cytotoxicity against human K562 cells after 48 hrs by SRB assay; type: functional; details: K562, 48 h
Method in brief: (§1)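 NCI-60 five-dose screen at 10−8 to 10−4 M. Cells were plated at 5,000–40,000/well in RPMI 1640 with 5% FBS and 2 mM L-glutamine, then preincubated 24 h, and time-zero plates were TCA-fixed. Compound was added from DMSO stocks and exposed 48 h at 37 °C. Cells were TCA-fixed, SRB-stained, and read at 515 nm. LC50 is the concentration halving the cell population through cell death.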

SR = test: Cytotoxicity against human SR cells after 48 hrs by SRB assay; type: functional
Method in brief: (§2)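 NCI-60 screen: cells grown in RPMI 1640 with 5% FBS and 2 mM L-glutamine, plated at 5,000–40,000 cells/well by doubling time, and preincubated 24 h at 37 °C before drug. Drug was diluted from DMSO stock and given at five concentrations, 10−4 to 10−8 M, for 48 h. Cells fixed with cold TCA, SRB stained, OD read at 515 nm against time-zero and vehicle plates. LC50 taken as the concentration that halves cell population through cell death.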

A549 = test: Cytotoxicity against human A549 cells after 48 hrs by SRB assay; type: functional; details: A549, 48 h; method in brief: as §1
HOP-92 = test: Cytotoxicity against human HOP92 cells after 48 hrs by SRB assay; type: functional; details: HOP-92, 48 h; method in brief: as §1
NCI-H226 = test: Cytotoxicity against human NCI-H226 cells after 48 hrs by SRB assay; type: functional; details: NCI-H226, 48 h; method in brief: as §1
NCI-H460 = test: Cytotoxicity against human NCI-H460 cells after 48 hrs by SRB assay; type: functional; details: NCI-H460, 48 h; method in brief: as §1
COLO 205 = test: Cytotoxicity against human COLO205 cells after 48 hrs by SRB assay; type: functional; details: COLO 205, 48 h; method in brief: as §1
HCC 2998 = test: Cytotoxicity against human HCC2998 cells after 48 hrs by SRB assay; type: functional; details: HCC 2998, 48 h; method in brief: as §1
HCT-116 = test: Cytotoxicity against human HCT116 cells after 48 hrs by SRB assay; type: functional; details: HCT-116, 48 h; method in brief: as §1
HCT-15 = test: Cytotoxicity against human HCT15 cells after 48 hrs by SRB assay; type: functional; details: HCT-15, 48 h; method in brief: as §1
HT-29 = test: Cytotoxicity against human HT-29 cells after 48 hrs by SRB assay; type: functional; details: HT-29, 48 h; method in brief: as §1
Malme-3M = test: Cytotoxicity against human MALME-3M cells after 48 hrs by SRB assay; type: functional; method in brief: as §1
SK-MEL-2 = test: Cytotoxicity against human SK-MEL-2 cells after 48 hrs by SRB assay; type: functional; details: SK-MEL-2, 48 h; method in brief: as §1
SK-MEL-28 = test: Cytotoxicity against human SK-MEL-28 cells after 48 hrs by SRB assay; type: functional; details: SK-MEL-28, 48 h; method in brief: as §1
UACC-257 = test: Cytotoxicity against human UACC257 cells after 48 hrs by SRB assay; type: functional; details: UACC-257, 48 h; method in brief: as §2
OVCAR-5 = test: Cytotoxicity against human OVCAR5 cells after 48 hrs by SRB assay; type: functional; details: OVCAR-5, 48 h; method in brief: as §1
OVCAR-8 = test: Cytotoxicity against human OVCAR8 cells after 48 hrs by SRB assay; type: functional; details: OVCAR-8, 48 h; method in brief: as §1
[1] = Cytotoxicity against human NCI-ADR-RES cells after 48 hrs by SRB assay; type: functional; method in brief: as §1
SK-OV-3 = test: Cytotoxicity against human SKOV3 cells after 48 hrs by SRB assay; type: functional; details: SK-OV-3, 48 h; method in brief: as §1
786-0 = test: Cytotoxicity against human 786-0 cells after 48 hrs by SRB assay; type: functional; details: 786-0, 48 h; method in brief: as §1
ACHN = test: Cytotoxicity against human ACHN cells after 48 hrs by SRB assay; type: functional; method in brief: as §1
SN12C = test: Cytotoxicity against human SN12C cells after 48 hrs by SRB assay; type: functional; method in brief: as §1
TK-10 = test: Cytotoxicity against human TK10 cells after 48 hrs by SRB assay; type: functional; details: TK-10, 48 h; method in brief: as §2
UO-31 = test: Cytotoxicity against human UO31 cells after 48 hrs by SRB assay; type: functional; details: UO-31, 48 h; method in brief: as §2
DU-145 = test: Cytotoxicity against human DU145 cells after 48 hrs by SRB assay; type: functional; details: DU-145, 48 h; method in brief: as §1
MCF7 = test: Cytotoxicity against human MCF7 cells after 48 hrs by SRB assay; type: functional; details: MCF7, 48 h
Method in brief: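 NCI-60 screen: cells in RPMI 1640 with 5% FBS and 2 mM L-glutamine, preincubated 24 h at 37 °C. Compound was then added for 48 h at five concentrations (10−4 to 10−8 M). Cells were fixed with cold TCA and stained with 0.4% SRB in 1% acetic acid, and OD read at 515 nm. GI50 is the concentration halving net protein increase versus control.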

[2] = Cytotoxicity against human Hs 578T cells after 48 hrs by SRB assay; type: functional; method in brief: as §1
[3] = Antileukemic activity against human AML01 cells after 24 hrs by annexin V/7-AAD staining-based flow cytometric analysis; type: functional, cell-based
Method in brief: (§3)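 Primary AML specimens from consenting donors, isolated by Ficoll-Paque gradient and sometimes cryopreserved. Cells were held 1 h in serum-free IMDM with 20% BIT 9500, LDL and β-mercaptoethanol before drug (DMSO stock diluted in PBS, ≤0.5% DMSO final). Exposure was 24 h over 0.5-10 μM. Annexin V/7-AAD double-negative cells, normalized to vehicle, gave the EC50. Run in triplicate.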

[4] = Antileukemic activity against human AML04 cells after 24 hrs by annexin V/7-AAD staining-based flow cytometric analysis; type: functional, cell-based; method in brief: as §3
[5] = Antileukemic activity against human AML05 cells after 24 hrs by annexin V/7-AAD staining-based flow cytometric analysis; type: functional, cell-based; method in brief: as §3
[6] = Cytotoxicity against hematopoietic progenitor cells isolated from human umbilical cord blood by annexin V staining-based flow cytometric analysis; type: cell-based
Method in brief: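 Cord-blood mononuclear cells from Ficoll-Paque were plated in serum-free medium, with drug from a DMSO stock (≤0.5% DMSO final). Cells were stained for CD34, CD45 and annexin V. The non-apoptotic fraction (annexin V-negative within the CD34+CD45dim compartment) was normalized to vehicle, and EC50 was fitted where possible. Triplicate.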

[7] = Potency index, ratio of parthenolide EC50 to compound EC50 for human M9-ENL1 cells; type: functional
[8] = read-out: LC50 (the source's name)

## C=C1C(=O)O[C@H]2[C@H]1CC/C(COC(=O)NCCCCCCCCNC(=O)OC/C1=C/CC[C@@]3(C)O[C@H]3[C@H]3OC(=O)C(=C)[C@@H]3CC1)=C\CC[C@@]1(C)O[C@@H]21
K562
  GI50: 0.34 µM
K562; [8]
  CC50: > 100 µM
SR
  GI50: 0.31 µM
SR; [8]
  CC50: > 100 µM
A549
  GI50: 1.7 µM
A549; [8]
  CC50: 7.26 µM
HOP-92
  GI50: 0.17 µM
HOP-92; [8]
  CC50: 2.29 µM
NCI-H226
  GI50: 1.81 µM
NCI-H226; [8]
  CC50: 21.1 µM
NCI-H460
  GI50: 1.75 µM
NCI-H460; [8]
  CC50: 9.02 µM
COLO 205
  GI50: 0.3 µM
COLO 205; [8]
  CC50: 3.99 µM
HCC 2998
  GI50: 1.2 µM
HCC 2998; [8]
  CC50: 5.28 µM
HCT-116
  GI50: 0.19 µM
HCT-116; [8]
  CC50: 0.83 µM
HCT-15
  GI50: 0.34 µM
HCT-15; [8]
  CC50: 4.18 µM
HT-29
  GI50: 0.22 µM
HT-29; [8]
  CC50: 2.27 µM
Malme-3M
  GI50: 0.19 µM
Malme-3M; [8]
  CC50: 0.92 µM
SK-MEL-2
  GI50: 0.6 µM
SK-MEL-2; [8]
  CC50: 17 µM
SK-MEL-28
  GI50: 0.2 µM
SK-MEL-28; [8]
  CC50: 2.12 µM
UACC-257
  GI50: 0.84 µM
UACC-257; [8]
  CC50: 8.51 µM
OVCAR-5
  GI50: 0.26 µM
OVCAR-5; [8]
  CC50: 4.04 µM
OVCAR-8
  GI50: 0.32 µM
OVCAR-8; [8]
  CC50: 6.77 µM
[1]
  GI50: 3.91 µM
[1]; [8]
  CC50: 82 µM
SK-OV-3
  GI50: 3.64 µM
SK-OV-3; [8]
  CC50: 35.1 µM
786-0
  GI50: 0.24 µM
786-0; [8]
  CC50: 2.93 µM
ACHN
  GI50: 0.25 µM
ACHN; [8]
  CC50: 2.85 µM
SN12C
  GI50: 0.26 µM
SN12C; [8]
  CC50: 5.49 µM
TK-10
  GI50: 0.28 µM
TK-10; [8]
  CC50: 2.95 µM
UO-31
  GI50: 0.88 µM
UO-31; [8]
  CC50: 4.9 µM
DU-145
  GI50: 1.1 µM
  LC50 (concentration killing half the cells): 4.81 µM
MCF7
  GI50: 0.22 µM
MCF7; [8]
  CC50: 4.3 µM
[2]
  GI50: 1.17 µM
[2]; [8]
  CC50: > 100 µM
[3]
  EC50: 2.6 µM
[4]
  EC50: 3.7 µM
[5]
  EC50: 2.3 µM
[6]
  EC50: > 10 µM
[7]
  Ratio EC50: 2
